# This is a sample that favours compounds with a hit; in the whole collection about 1.8% have one here.
# CHRM5 antagonist: CHRM5 antagonism in calcium assay. P08912. CHO-hM5 cells, Fluo-8 calcium fluorescence, ACh EC80. inhibition, % at 3 µM. actives 0.59% (n = 360,000). AID 624040;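 active = inhibition above a per-plate cutoff, the mean of that plate's test compounds plus 3 SD, cut at about 27% in these data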
# CHRM4 antagonist: CHRM4 antagonism in calcium assay; P08173; CHO-hM4 cells, ACh EC80, Fluo-8 calcium fluorescence; inhibition, % at 3 µM; actives 0.73% (n = 360,000);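 active = inhibition above its plate's cutoff, the mean inhibition of sample wells plus 3 SD, cut at about 27% in these data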
# Target sequence (P08173 whole entry, looked up): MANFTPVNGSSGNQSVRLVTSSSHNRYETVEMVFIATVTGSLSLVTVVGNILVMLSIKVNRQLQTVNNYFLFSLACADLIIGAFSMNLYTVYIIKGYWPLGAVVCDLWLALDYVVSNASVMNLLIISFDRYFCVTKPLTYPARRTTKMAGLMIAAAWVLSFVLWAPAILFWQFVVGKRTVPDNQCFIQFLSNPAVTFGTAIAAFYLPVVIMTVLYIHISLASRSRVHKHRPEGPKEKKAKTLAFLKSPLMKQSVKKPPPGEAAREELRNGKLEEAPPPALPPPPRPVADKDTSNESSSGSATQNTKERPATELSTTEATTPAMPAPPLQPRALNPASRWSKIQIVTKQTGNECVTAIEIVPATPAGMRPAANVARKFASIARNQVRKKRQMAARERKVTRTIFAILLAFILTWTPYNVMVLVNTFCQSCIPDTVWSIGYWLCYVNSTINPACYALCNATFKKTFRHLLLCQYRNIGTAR
# M4 ag: agonists of human muscarinic M4 receptor (CHRM4). activation, % at 3 µM. actives 0.14% (n = 360,000). P08173. AID 624127. CHO-K1 hM4/Gqi5, Fluo-8 calcium fluorescence; vehicle 0%, full acetylcholine response 100%;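 active = activation above the run mean over all test wells plus 3 SD, cut at about 32% in these data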;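 note: peak over basal fluorescence ratio per well then scaled between controls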
# CHRM4 PAM: potentiates acetylcholine response at human M4 receptor | CHO-K1 hM4/Gqi5, Fluo-8 calcium fluorescence, ACh EC20; 0% = ACh EC20, 100% = maximal ACh | P08173 | AID 624126 | activation, % at 3 µM | actives 0.4% (n = 360,000);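 active = activation above its plate's cutoff, the mean activation of sample wells plus 3 SD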
# CHRM5 PAM: CHRM5 positive allosteric modulation. activation, % at 3 µM. CHO-K1 hM5, Fluo-8 calcium, ACh EC20 PAM; 0% = ACh EC20, 100% = ACh EC100. actives 0.3% (n = 360,000). P08912;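 active = activation above the run cutoff, the mean activation of all test compounds plus 3 SD, cut at about 18% in these data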
#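 Measured by: Fluo-8 calcium fluorescence; material: human M5 receptor in CHO-K1 cells; schedule: Post-acetylcholine fluorescence recording 140 s; benchmarks: low control EC20 acetylcholine (0%), high control EC100 acetylcholine (100%); read-out: Max/basal fluorescence ratio as % of EC20–EC100 ACh window; compound: single dose, 3 µM nominal final test concentration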
# CHRM5 agonist: CHRM5 agonism in calcium assay; P08912; CHO-K1 hM5 cells, Fluo-8 calcium fluorescence; 0% DMSO wells, 100% maximal acetylcholine response; activation, % at 3 µM; actives 0.19% (n = 360,000); AID 624037;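 active = activation above the run's mean over test compounds plus 3 SD, cut at about 23% in these data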;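 note: signal is peak over basal fluorescence ratio across the kinetic read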
# Hits are given with their value; – = inactive; ! = not confirmed by another sample.
SMILES,CHRM5 antagonist,CHRM4 antagonist,M4 ag,CHRM4 PAM,CHRM5 PAM,CHRM5 agonist
CCOC(=O)N1CCN(c2nc3ccc(C(=O)c4ccccc4)cc3n3cnnc23)CC1,–,–,–,31.4,–,–
CCOC(=O)c1c(NC(=S)N2CCN(C)CC2)sc2c1CCN(C(=O)OCC)C2,–,–,–,12,–,–
CC(NC(=O)C1CCCN1C(=O)OC(C)(C)C)C(=O)OCc1ccccc1 (stereo not given),–,–,–,–,–,–
O=S(=O)(/N=C(/c1ccccc1)N1CCOCC1)c1ccc(F)cc1,–,–,–,–,–,–
Cc1ccc(S(=O)(=O)N2CCC(c3nnc(SCCN4CCCC4)n3C)CC2)cc1,–,–,–,–,–,–
O=C(/C=C/[C@H]1O[C@@H](n2ccc(=O)[nH]c2=O)[C@H](O)[C@@H]1O)NCc1cccnc1,–,–,–,–,–,–
Clc1ccccc1OCCNc1nc(NCC2CC2)nc2ccsc12,30.0,–,–,–,–,–
COc1ccccc1N(CC(=O)NCc1ccccc1)S(=O)(=O)c1cccs1,–,–,–,–,–,–
C[C@@]12C(=O)Nc3cc(F)ccc3C(=O)N1[C@H]1c3ccccc3OC[C@@H]1[C@@H]2c1ccccc1,–,73.3,–,–,–,–
CC(=O)c1cccc(NC(=O)CN2C(=O)NC(C)(C)C2=O)c1,–,–,–,–,–,–
CCOC(=O)c1oc2ccc(Cl)cc2c1NC(C)=O,–,–,–,19.5,–,–
COc1ccc(CCNc2ncnc3sccc23)cc1OC,47.9,40.3,–,–,–,–
Fc1ccc(-c2nnc(-c3ccc4ccccc4c3)o2)cc1,–,–,–,–,–,–
CCCCn1nnnc1C(c1cc2ccccc2o1)N1CCN(c2c(C)cccc2C)CC1 (stereo not given),–,–,–,–,–,–
CN1CC(=O)N(CC(=O)NCc2ccc(F)cc2)c2ccccc2C1=O,–,–,–,–,–,–
Cc1ccc(S(=O)(=O)N(CC(=O)Nc2ccccc2)C(=O)N2CCN(C)CC2)cc1,–,–,–,19.7,–,–
O=C(OCC(=O)N1CCCC1=O)c1cccc(S(=O)(=O)N2CCOCC2)c1,–,–,–,–,32,–
Nc1ccc(CN2CCCCCC2)cc1,–,–,–,–,38.5,–
Cc1ccc(NC(=O)C2CCN(S(=O)(=O)c3ccc(N4CCCC4=O)cc3)CC2)cc1Cl,49.5,–,–,–,–,–
O=C(O)c1ccc(N=C2NC(=O)C(CO)(CO)S2)cc1,–,–,–,–,–,–
CNC(=S)N/N=C/c1c2ccccc2c(Cl)c2ccccc12,–,–,–,–,–,–
COc1ccc(CCNC(=O)c2ccc(NC(=O)CC3SC(N4CCCCC4)=NC3=O)cc2)cc1 (stereo not given),–,–,–,–,–,–
Clc1ccc(-c2nc3c4ccccc4ccn3c2CC2CCCCC2)cc1,–,–,–,–,–,–
Cc1ccc(C(=O)NC2CC3CCCC(C2)N3C(=S)NCc2ccco2)cc1 (stereo not given),–,–,–,21.4,–,–
COC(=O)c1ccc(OCCN2CCCCCC2)cc1,–,–,–,–,–,–
SMILES,CHRM5 antagonist,CHRM4 antagonist,M4 ag,CHRM4 PAM,CHRM5 PAM,CHRM5 agonist
CN(CC(=O)Nc1cccc2ccccc12)C(=O)c1ccc(F)cc1F,–,–,–,23,–,–
N#CC1=C(N)OC(c2ccccc2)=C(C#N)C1c1ccc2c(c1)OCO2 (stereo not given),–,–,–,–,–,–
Cc1ccccc1S(=O)(=O)Cc1ccc(C(=O)N2CCN(c3cccc(C)c3C)CC2)o1,–,34.2,–,–,–,–
O=C(N/N=C/c1ccc(Cl)cc1Cl)c1n[nH]c2c1CCCC2,–,–,–,26,–,–
Oc1ccc2sc(-c3ccccc3O)c(-c3ccc(OCCN4CCCCC4)cc3)c2c1,–,43,61,–,–,–
Cc1nn2c(SCC(=O)c3cccs3)cc(C(C)(C)C)nc2c1-c1ccccc1,–,–,–,–,–,–
COc1cc(Br)cc(/C=N/NC(=O)Cc2ccc(C(F)(F)F)cc2[N+](=O)[O-])c1O,–,–,–,–,–,–
Cc1c(CCOC(=O)C23CC4CC(CC(C)(C4)C2)C3)sc[n+]1Cc1ccccc1,98.4,69.2,–,–,–,–
COc1ccc(C2=NOC(Cn3nc(C(=O)NCc4ccccc4OC)cc3-c3ccccc3)C2)cc1 (stereo not given),–,30.1,–,–,–,–
CN(C)CCCN(C(=O)COc1ccc(Cl)cc1)c1nc2ccc(F)cc2s1,–,–,–,–,–,–
Cc1ccc(SCC(=O)Nc2ccc3c(c2)C(=O)N(C)C3=O)cc1,–,–,–,–,–,–
COc1ccc(Cl)cc1NC(=O)CN(C)Cc1cccs1,–,–,–,–,–,–
COc1cc(/C=C2/SC(=S)N(Cc3ccccc3)C2=O)ccc1OCC(=O)O,–,–,–,–,–,–
COc1ccc(C2C3=C(Nc4ncnn42)c2ccccc2CCC3)cc1 (stereo not given),–,–,–,–,–,–
COc1ccc(S(=O)(=O)N2CC3CCCN3c3cc(C(F)(F)F)ccc32)cc1 (stereo not given),–,–,–,–,–,–
CC(C)c1nc2n[nH]c(N)c2c2c1CCCC2,–,–,–,23.0,–,–
Cc1c(N2C(=O)SC(CC(=O)O)C2=O)c(=O)n(-c2ccccc2)n1C (stereo not given),–,–,–,–,20,–
CCC1([N+](=O)[O-])COC(c2ccc(Cl)cc2)OC1 (stereo not given),–,–,–,27,–,–
COc1ccccc1C(=O)Oc1ccc2ccc(=O)oc2c1,–,–,–,–,–,–
CCc1ccc(N/C(SC)=C(/C#N)C(N)=O)cc1,–,–,–,–,–,–
O=C(O)c1cccc(NC(=O)c2ccccc2)c1,–,–,–,–,–,–
CCOC(=O)C1CCCN(C(=O)c2ccc(-c3ccccc3)cc2)CC1 (stereo not given),–,–,–,–,–,–
Cc1ccc(NC(=O)CN2C(=O)NC3(CCCc4ccccc43)C2=O)cc1S(=O)(=O)N1CCOCC1 (stereo not given),99.7,–,–,–,–,–
CCN1CCN(C(CNS(=O)(=O)c2ccc(Cl)cc2)c2ccccc2)CC1 (stereo not given),28.4,–,–,–,–,–
CCOc1ccccc1NC(=O)c1cc(C(=O)Nc2ccccc2OCC)cc(N2C(=O)CCC2=O)c1,29.1,–,–,–,–,–

# Source: PubChem
